# Assay outcomes from PubChem BioAssay.
# HTR1E antagonist: blocks the human 5-HT1E serotonin receptor; AID 571; CHO 5-HT1E Ga15 NFAT-bla reporter, FRET, antagonist; P28566; 65,000 compounds, 0.99% hits; inhibition, % at 6 µM;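 active means inhibition above a set limit, the mean inhibition across every tested compound plus 3 SD, cut at about 29% in these data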;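 further: signal is the 460 over 535 nm emission ratio of beta-lactamase substrate; 0% = agonist plus DMSO wells and 100% = wells without agonist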
# 5HT1E ag: activates the human 5-HT1E serotonin receptor; CHO 5-HT1E Ga15 NFAT-bla reporter, FRET; 0% DMSO wells, 100% control agonist wells; AID 574; 65,000 compounds, 0.69% hits; activation, % at 6 µM;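 active means activation above a set limit, the screen-wide mean activation plus 3 SD, cut at about 8.5% in these data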;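 further: 100% = positive control agonist at 1 µM giving full maximal response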
# S1P1 ag-PAM: agonists and agonism potentiators of human S1P1 receptor; P21453; S1P1 CRE-bla cells, forskolin, beta-lactamase FRET, potentiator mode; S1P1 agonist co-added at EC20, 2 nM; 100% = saturating reference agonist, 0% = basal; AID 449; activation, % at 9.5 µM; 56,000 compounds, 0.57% hits;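 active means activation above a cutoff set at the mean activation of all tested compounds plus 3 SD, cut at about 54% in these data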;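 further: forskolin at 4 µM as EC80 and the EC20 agonist is SEW2871; 100% = SEW2871 at its EC100 plus forskolin at EC80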
# Target sequence (P21453 whole entry, looked up): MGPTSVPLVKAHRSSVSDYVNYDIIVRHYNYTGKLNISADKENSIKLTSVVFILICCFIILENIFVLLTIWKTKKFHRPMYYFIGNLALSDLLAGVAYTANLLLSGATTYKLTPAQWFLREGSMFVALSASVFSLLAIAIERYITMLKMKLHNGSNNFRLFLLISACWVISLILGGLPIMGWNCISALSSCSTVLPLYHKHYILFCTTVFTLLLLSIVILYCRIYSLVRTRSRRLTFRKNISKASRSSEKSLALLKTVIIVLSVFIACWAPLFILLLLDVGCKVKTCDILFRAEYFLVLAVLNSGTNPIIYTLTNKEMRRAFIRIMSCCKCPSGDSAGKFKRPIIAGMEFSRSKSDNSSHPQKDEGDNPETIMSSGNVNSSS
# HTR1A agonist: 5-HT1a (human) receptor agonism; activation, % at 10 µM; CHO 5-HT1a Ga15 NFAT-bla reporter, FRET ratio; 0% basal, 100% maximal reference agonist; 65,000 compounds, 0.56% hits; P08908; AID 567;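 active means activation above the screen-wide mean activation plus 3 SD, cut at about 19% in these data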;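 further: 0% = DMSO wells and 100% = 5-CT at EC100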
# S1P3 agonist: S1P3 (human) receptor agonism. Q99500. S1P3 NFAT-BLA reporter cells, FRET ratio; relative to 1 µM S1P, basal subtracted. activation, % at 4.5 µM. 60,000 compounds, 0.1% hits. AID 373;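 active means activation above the screen-wide mean plus 3 SD, cut at about 4.5% in these data, passing the limit was not always enough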
#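 Material: Human S1P3 NFAT-BLA reporter CHO cells | Incubation: Overnight plating, 4 h compound 37 °C, 2 h substrate RT | Signal: FRET β-lactamase substrate fluorescence, excitation 405 nm, 460/535 nm emission ratio, background-subtracted | Compound: 4.5 µM final, single dose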
# 5-HT1A blocker: antagonists of human 5-HT1a serotonin receptor; P08908; CHO 5-HT1a Ga15 NFAT-bla reporter, antagonist mode; inhibition, % at 10 µM; 62,000 compounds, 0.68% hits; AID 612;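 active means inhibition above the mean of all tested compounds plus 3 SD, cut at about 43% in these data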;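 further: receptor stimulated by 5-CT agonist at 100 nM near EC80; beta-lactamase reporter measured by ratiometric fluorescence of a cleavable substrate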
# * marks the source's active call; other numbers are inactive results; / = not tested or not shown. Rows were chosen to be rich in hits. Some 3% of all compounds tested hit in one or more screens of this group.
SMILES,HTR1E antagonist,5HT1E ag,S1P1 ag-PAM,HTR1A agonist,S1P3 agonist,5-HT1A blocker
CC[C@@H](C)[C@H](NC(=O)OC(C)(C)C)c1nnc(S(=O)(=O)Cc2cc(C)ccc2C)o1,35*,0,25,1,-2,57*
Cc1cc(NC(=O)COC(=O)c2ccc(S(=O)(=O)N3CCCc4ccccc43)cc2)no1,32*,-1,-7,-4,-1,11
CCOC(=O)Nc1ccc2c(c1)Sc1ccccc1N2C(=O)CCN1CCOCC1,23,0,-17,1,1,12
Cc1ccc2[nH]c(=O)c(CN(Cc3ccco3)C(=O)c3ccncc3)cc2c1,13,0,17,-6,-1,5
COc1nc(NCCC2=CCCCC2)nc(OC)n1,3,0,/,51*,-1,-14
C=CCNC(=O)C1CCN(S(=O)(=O)c2ccc(Br)cc2)CC1,6,-2,-11,2,-1,6
CC(C)(C)SCCNC(=O)c1ccc(NS(C)(=O)=O)cc1,1,-1,-16,-4,0,-5
COc1ccccc1NC(=O)CSc1nnc(C)n1Cc1ccccc1,4,0,9,-4,-1,0
CCN(CC)CCOc1cccc(C(C)C)c1,4,13*,-13,-1,0,6
COc1ccc(CCN(C)CCCC(C#N)(c2ccc(OC)c(OC)c2)C(C)C)cc1OC (configuration not stated),-1,0,-2,-2,-2,/
O=C1CCCCCN1CP(=O)(O)CN1CCOCC1,-10,4,-4,0,0,-4
CCN(CC(=O)Nc1ccc(OC)c(OC)c1)S(=O)(=O)c1ccc(C)cc1,-7,0,/,22*,1,-18
Cc1cc(C)n(-c2nc(NCc3cccnc3)c3c4c(sc3n2)COC(C)(C)C4)n1,15,0,-86,1,13*,-6
COc1ccc(COC(=O)C2=C(C)NC(=O)NC2c2ccc(O)c(OC)c2)cc1 (configuration not stated),-1,0,15,-3,0,0
CCN(CC)c1cccc(OC2=NS(=O)(=O)c3ccccc32)c1,-7,-1,9,-2,-1,-4
COc1ccc(/C=C/C(O)=C2/C(=O)N(C)C3(C)CC2c2ccccc2O3)cc1 (configuration not stated),20,0,-5,-1,-1,46*
c1ccc(CNc2ncnc3ccccc23)cc1,9,0,106*,-1,-2,19
O=C(CSCc1ccccc1)N1CCN(Cc2ccc3c(c2)OCO3)CC1,-8,1,0,1,0,-9
COc1ccc(CN2CCN(c3cccc(C)c3C)CC2)cc1OC,11,24*,/,29*,0,6
Cc1cc(C(=O)CSc2nnc(-c3ccco3)o2)c(C)n1CC1COc2ccccc2O1 (configuration not stated),-1,1,17,30*,-1,-1
Cc1cc(C(=O)COC(=O)c2csc3c2CCCC3)c(C)n1C,2,-1,79*,0,0,2
Cc1cc(OC(=O)c2ccc(S(=O)(=O)N(C)C)cc2)cc(=O)o1,-5,0,-4,0,0,9
CN(C)c1ccc(/C=N/n2ncc3ccccc32)cc1,6,3,/,24*,/,-18
CCC(C)(C)n1nnnc1C(CC(C)C)N1CCC(C(N)=O)CC1 (configuration not stated),-20,0,1,0,0,-11
N=c1n(Cc2ccccc2)c2ccccc2n1CC(O)COc1ccccc1 (configuration not stated),5,0,-15,20*,-1,22
COc1cccc(C2CC(=O)Nc3cc4c(cc32)OCCO4)c1OC(C)C (configuration not stated),6,1,-23,-1,-1,12
CCOC(=O)c1[nH]c(C)c(C(=O)Nc2cc(OC)ccc2OC)c1C,49*,-1,5,-3,0,20
